SMILES strings stand for the structures. Active and inactive are the calls of the source. The calls are words filed in the database; no cut-off is given here.

The nature of data set [1]: Toxicity in Swiss mice (Mus musculus) infected with chloroquine-sensitive Plasmodium berghei ANKA assessed as mortality at 50 mg/kg, intraperitoneally administered 4 to 6 hrs after infection for 5 consecutive days measured within 7 days of postinfection. More on the design: dose 50 mg/kg, route intraperitoneal. The format is organism-based. Conditions: in vivo, ip, read-out: Activity. The method, boiled down:
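Swiss mice were infected intraperitoneally with 4 × 10⁸ erythrocytes carrying chloroquine-sensitive P. berghei ANKA. They were dosed intraperitoneally at 50 mg/kg daily for five consecutive days. Parasitaemia was read on Giemsa-stained blood smears on days 4 and 7.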

Another data set has as its system Plasmodium falciparum. The experiment in a line: Antiplasmodial activity against chloroquine-sensitive Plasmodium falciparum Ghana in human erythrocytes after 72 hrs by Malstat assay. The format is functional, organism-based. In a few lines: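 P. falciparum Ghana strain grown in human erythrocytes in RPMI-1640 at 37 °C under 3% O2, 4% CO2, 93% N2. Exposure to compounds lasted 72 h. Multiplication was read by Malstat with absorbance at 655 nm, and % growth inhibition was taken against negative blanks.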

The nature of data set [2]: Cytotoxicity against human MRC5 SV2 cells after 72 hrs by resazurin-based fluorometric assay. The format is cell-based. As to conditions: MRC5, 72 h. In a few lines:
(§1)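 MRC-5 SV2 fibroblasts were kept in MEM with 20 mM L-glutamine and 5% FCS at 37 °C, 5% CO2. Cells were seeded at 10⁴/well onto prediluted compounds and incubated 72 h. Viability was read fluorimetrically after resazurin addition.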
For orientation: The colour change of resazurin is a common sign of viable cells or microbes.

A short description of data set [3]: Selectivity index, ratio of IC50 for human MRC5 SV2 cells to IC50 for chloroquine-sensitive Plasmodium falciparum Ghana. As to conditions: read-out: Ratio IC50. The data set is classed as toxicity, cell-based.
A further data set deals with Nucleic Acid. Nature of the data set: Binding affinity to DNA assessed as intercalation after 24 hrs by DNA-methyl green assay. The data set is classed as nucleic-acid assay. In a few lines:
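DNA-methyl green reagent (20 mg in 100 mL 0.05 M Tris HCl pH 7.5 with 7.5 mM MgSO4, stirred 24 h at 37 °C) was added to dried compound. A620 was read at 0 and after 24 h at 25 °C. […] Cryptolepine was the positive control.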

The target of data set [4] is T1, Histidine-rich protein PFHRP-II (Plasmodium falciparum) (UniProt P05227).
T1 sequence (whole entry): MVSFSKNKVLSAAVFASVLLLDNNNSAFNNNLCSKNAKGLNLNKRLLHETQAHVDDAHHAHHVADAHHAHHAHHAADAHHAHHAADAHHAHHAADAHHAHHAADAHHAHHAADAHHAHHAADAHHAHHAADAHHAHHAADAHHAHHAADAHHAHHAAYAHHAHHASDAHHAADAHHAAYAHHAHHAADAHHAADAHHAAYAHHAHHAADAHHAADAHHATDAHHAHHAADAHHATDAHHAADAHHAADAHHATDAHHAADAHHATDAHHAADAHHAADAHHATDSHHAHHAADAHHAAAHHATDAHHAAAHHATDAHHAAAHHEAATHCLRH
The experiment in a line: Inhibition of beta-hematin formation at 5 milliequivalent after 18 hrs by microtiter plate assay. The data set is classed as functional.

The test system of data set [5] is Plasmodium berghei. Nature of the data set: Antiplasmodial activity as reduced parasitaemia against chloroquine-sensitive Plasmodium berghei ANKA infected Swiss mice (Mus musculus) at 50 mg/kg intraperitoneal dose 4-6 hrs post infection on day 4. The data set is classed as functional. More on the design: scale not given: the % may be the effect or the level left. In a few lines: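 Swiss mice were infected ip with 4 × 10⁸ P. berghei ANKA-infected erythrocytes. Treatment was ip at 50 mg/kg daily for five consecutive days. Parasitaemia was scored on Giemsa-stained blood smears on days 4 and 7.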

Data set [6] concerns Plasmodium berghei. The experiment in a line: Antiplasmodial activity as reduced parasitaemia against chloroquine-sensitive Plasmodium berghei ANKA infected Swiss mice (Mus musculus) at 20 mg/kg intraperitoneal dose 4-6 hrs post infection on day 4. The format is functional, organism-based. More on the design: dose 20 mg/kg. The method, boiled down:
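Mice infected ip with P. berghei ANKA-infected erythrocytes (4 × 10⁸) received the compound intraperitoneally. Parasitaemia was counted on Giemsa-stained blood smears on days 4 and 7.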

Another data set deals with MRC5. The experiment in a line: Cytotoxicity against human MRC5 cells. The data set is classed as cell-based. The method, boiled down:
as §1

Data set [7] deals with T2, Histidine-rich protein PFHRP-II (Plasmodium falciparum, UniProt P05227).
T2 sequence (P05227 whole entry): T1 sequence (whole entry)
Nature of the data set: Inhibition of beta-hematin formation after 18 hrs by microtiter plate assay. The format is functional.

As for `CCN(CC)CCCC(C)Nc1c2c3ccccc3nc-2n(C)c2ccc(Cl)cc12` (centres undefined), in data set [1], the mortality at 7 days is 50%. Further, the IC50 in the data set with Plasmodium falciparum was 43 nM; in [2], 29 µM; at Nucleic Acid, over 1 mM. Also, the selectivity ratio in data set [3] amounted to 674. Also, in data set [4], the inhibition was under 20%. Also, in the data set on Plasmodium berghei [5], the Activity was found to be 100%. In the data set with Plasmodium berghei [6], the outcome was inactive.

Consider `Cn1c2nc3ccccc3c-2cc2cc(Br)ccc21`, for which the IC50 in the data set with MRC5 was over 32 µM; in data set [2] it was over 32 µM; on Nucleic Acid it was over 0.4 mM; in data set [7], 1.77 milliequivalent. Moreover, in data set [3], the selectivity ratio is over 5.

In the case of `CCN(CC)CCCC(C)Nc1c2cc(Cl)ccc2nc2[nH]c3ccccc3c12` (centres undefined), the IC50 in the data set with Plasmodium falciparum was 120 nM; in [2], over 64 µM; on Nucleic Acid it was over 1 mM; in [7] it was 2.3 milliequivalent. For the same compound, the selectivity ratio in data set [3] was over 533. The result with Plasmodium berghei [5] was inactive.

As a reminder, the inhibition is the drop in the measured response relative to a control, in per cent.
